These results are taken from the EternaBench riboswitch data.

For orientation: apparent Kd means the concentration giving half-maximal binding under the conditions of the assay.

The test system of this series is MS2 coat protein. The series is described as follows: apparent Kd, MS2 coat protein; higher = weaker binding; RNA-MaP array; FMN 200 µM where present. Summed up: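 Stalled E. coli RNA polymerase transcribed the designs on Illumina sequencing-chip clusters. SNAP-549-labelled MS2 coat protein was titrated from 0.7 or 1.5 nM, doubling to 3 µM, without and then with constant ligand, in 100 mM Tris-HCl pH 7.5, 80 mM KCl, 4 mM MgCl2, BSA, DTT, yeast tRNA and Tween-20. Per-cluster binding curves were fitted to green signal normalised to red-channel RNA signal and control-cluster median Fmax. The apparent Kd is the median of the filtered fits.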

The mark [1] stands for this setting: designed as: OFF switch for flavin mononucleotide, no ligand.
Setting [2] is: ligand present: flavin mononucleotide, designed as: OFF switch for flavin mononucleotide.
The mark [3] stands for this setting: designed as: ON switch for flavin mononucleotide, no ligand.
Setting [4] is: ligand present: flavin mononucleotide, designed as: ON switch for flavin mononucleotide.

Regarding “AAAAUGAGUCAAGGAUAUCCGAGCAGAAUGCUAGGAGAAGGUGACAUGAGGAUCACCCAUGUCUCUCCGAGCAUGGUAUUCUCA”, the “apparent Kd” value was 27.1 nM under setting [1] and 31.9 nM under setting [2].
For “GCAGGUCGAGGAUAUACAUGAGGAUCACCCAUGUGAUUAGCAGUCCUCGGACUGCAAUGUAGAAGGUGACCUGC” the same measures were 148 nM and 501 nM.
Turning to “AAAAAACAUGAGGAUCACCCAUGUUAGGAUAUCGUGCAGAAAAAAAAAAAAAACUGCACGAGAAGGAACAAGGA”, the “apparent Kd” value under setting [1] is 74.5 nM and the “apparent Kd” value under setting [2] worked out at 98.8 nM.
In the case of “UUUUAACAUGAGGAUCACCCAUGUGAGGAUAUCGAAAUUUAUAUUAAUAUUAAUUUUACGAGAAGGCACAUUUU”, the “apparent Kd” value is 112 nM under setting [1] and 100 nM under setting [2].
In the same order, the values of “GUUGUUUGAGGAUAUACAUGAGGAUCACCCAUGUGUGUCCAUACGCGUGAGUCUUCGUGUAGAAGGCGGGCGGC” are 13.7 nM and 14.7 nM.
On to “CGUAGCUCCUGUUCGAAUCUCCGUGAGGAUAUCUUCAGACAUGAGGAUCACCCAUGUACAAAGGAAGAGAAGGCACGGUCCGAU”, for which the “apparent Kd” value is 4.86 nM under setting [3] and 4.33 nM under setting [4].
Take “UAGAAAGAUUAAUAUGAUUACAUGAGGAUCACCCAUGUAUAAUAGGAUAUCGACGUCAAUGACGUCGAGAAGGAUUAUACAUAA”: the “apparent Kd” value was determined as 53.6 nM under setting [1] and 71.2 nM under setting [2].
Consider “AAGUAGGUAGGAUAUACAUGGAUAUACAUUCAUGUGGAUUUACAUGAGGAUCACCCAUGUAGAAGGACCUAAUA”, for which the “apparent Kd” value by setting is: under setting [1], 118 nM; under setting [2], 30.8 nM.
For “ACCGUGUCAGGAUAUCCUGCUGUGCGGACUCUGUCUUCACGGGAGAAGGGACAUGAGGAUCACCCAUGUUUGAG” the same measures were 20.2 nM and 25.4 nM.
As for “AAUAACAGAGGAUAUACUGUUUUAUGUAUUUAUUAUUUUGAACAUGAGGAUCACCCAUGUAGAAGGCUGAUUGA”, the “apparent Kd” value by setting is: under setting [1], 35.6 nM; under setting [2], 31.6 nM.
On to “AUAAUGCGUGCUACGCAAAAUAACGCAGAAGGCCAACAUGAGGAUCACCCAUGUAAAAGAAAGAUGGAGGAUAUGCGGUUUGGC”, for which the “apparent Kd” value reads like this: under setting [3], 51 nM; under setting [4], 6.74 nM.
“UGGUACUAGGGAGGAUAUGGGCAGAUACAUGAGGAUCACCCAUGUUUAAGAAUGCCGAGAGGCAACUAGAAGGCCCUAGUACCU”: the “apparent Kd” value runs as follows: under setting [3], 553 nM; under setting [4], 25.5 nM.
For “GGAUUGUGAGGAUAUUAGUUGUACGUCAAUAGACGUAUAAGUGAGAAGGCACAUGAGGAUCACCCAUGUUCCUG”, the “apparent Kd” value was 22.7 nM under setting [1] and 80.7 nM under setting [2].
For “CAGAAUUGAGGAUAUGAUCAAUUUAACAUGAGGAUCACCCAUGUAUGGGAAUGAUUCUGAUCAGAAGGCGAUUCUU”, the “apparent Kd” value is 1290 nM under setting [1] and 910 nM under setting [2].
Turning to “ACACGUGUGUCAGGAUAUCACACUAAUUGGACUAACUAUAUGAAAGCACAUGAGGAUCACCCAUGUGAGAAGGGACGCCACCUG”, the “apparent Kd” value under setting [1] was 12 nM and the “apparent Kd” value under setting [2] came to 9.97 nM.
Take “GCGUUACAUGAGGAUCACCCAUGUGAGGAUAUGGUUCGGUACUGUCCUGUCGCGUACUCCAGAAGGCACGUGUC”: the “apparent Kd” value came to 31.3 nM under setting [1] and 34.7 nM under setting [2].
For the sequence “GCUGUCGCAUGAGGAUAUGGUCAGCUUUGCUGACCAGAAGGCAUGUCAAUAGACAUGAGGAUCACCCAUGUAGUUAAGACAGCA”, the “apparent Kd” value under setting [3] turned out to be 717 nM and the “apparent Kd” value under setting [4] was 49.2 nM.
Consider “UAGUAUAAGGGCAUUAAACAUGAGGAUCACCCAUGUACGUUAGAGGAUAUGCAUUACAGUUGAAAGUAGAAGGUUAGAGAAGGG”, for which the “apparent Kd” value came out at 45.6 nM under setting [1] and 50.1 nM under setting [2].
On to “AAAAUCUAUAGAGGAUAUCGUUCUUAAAGAGAAUGAGAAGGCUAACAAUCAUGAGGACAUGAGGAUCACCCAUGUUGUGACCAU”, for which the “apparent Kd” value under setting [3] amounted to 19.1 nM and the “apparent Kd” value under setting [4] turned out to be 9.71 nM.
As to “UGAUAGCACAGAGGAUAUGCGUUGUGUUAUCUCUACAUGAGGAUCACCCAUGUAGAAGGCUGUGCUAUCUAAGUCGGAAACGAU”, the “apparent Kd” value was 5.57 nM under setting [1] and 7.16 nM under setting [2].
“UCGCGGGAGCAGAAGGGACAGGCCUAUUGUCGUGAGGUCUGCACUUAACAUGAGGAUCACCCAUGUCAGGAUAUGCCCACGCGA”: the “apparent Kd” value is 4.8 nM under setting [1] and 4.94 nM under setting [2].
Consider “CAUCAGGUACGAGGAUAUCCGCGAUCUCUUCGAGGAGAAGGCGUACAUGAGGAUCACCCAUGUGGGCGAGACAGACGAAGUCUG”, for which the “apparent Kd” value under setting [1] was 114 nM and the “apparent Kd” value under setting [2] is 59.5 nM.
For “GUGUACAGAGGAUAUACACGAGGAGUUACGAAAGUAACUUCACAUGAGGAUCACCCAUGUAGAAGGCUGUACAC” the same measures were 25.3 nM and 36.6 nM.
Consider “GUCGAAGCCGUACUGGUCGACGGUCAGGAUAUACAUGAGGAUCACCCAUGUGCUAUUGAUACUAUGUAGAAGGGACCCACCGCA”, for which the “apparent Kd” value reads like this: under setting [1], 13.3 nM; under setting [2], 19 nM.
